Measurements taken from PMC3572549 (Bioorganic & medicinal chemistry, 2012).

What was measured:
[1] = test system: cellular microtubules in A-10 cells; assay: Loss of cellular; type: cell-based, rat; conditions: for Effect on cellular microtubules (in words): concentrations as high as 10 or 40 µM
Summary of the method: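 Rat aortic smooth muscle A-10 cells were exposed to DMSO vehicle or test compound for 18 h, fixed in cold methanol, and stained for β-tubulin by indirect immunofluorescence. […] It is reported as mean ±SD of 3–4 independent experiments.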

[2] = test system: purified porcine brain tubulin; assay: Preliminary study of inhibition of tubulin polymerization; type: biochemical; conditions: porcine brain tubulin 2.5 mg/mL, absorbance at 340 nm, 37 °C
Summary of the method: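 Porcine brain tubulin (2.5 mg/mL) was incubated with test compound, colchicine or DMSO vehicle. Polymerization was followed turbidimetrically as absorbance at 340 nm at 37 °C.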

[3] = test system: MDA-MB-435 cells; assay: Cell cycle distribution by flow cytometry; type: cell-based, human; conditions: 44.1 nM or 73.5 nM, 18 h
[4] = test system: mitotic spindles; assay: Formation of aberrant mitotic spindles; type: cell-based; conditions: data not shown
[5] = Water solubility; type: physicochemical

Structure (SMILES)	Effect on cellular microtubules (in words) [1]	Effect on mitotic spindles [4]	also measured
COc1ccc(Nc2nc(N)nc3[nH]c4ccccc4c23)cc1 [Compound 4, N^4-(4-Methoxyphenyl)-9H-pyrimido[4,5-b]indole-2,4-diamine]	inactive	–	–
COc1ccc(N(C)c2nc(N)nc3[nH]c4ccccc4c23)cc1 [Compound 6, N^4-(4-Methoxyphenyl)-N^4-methyl-9H-pyrimido[4,5-b]indole-2,4-diamine]	active	caused the formation of aberrant mitotic spindles	Effect on interphase microtubule network (immunofluorescence) ([1]; 500 nM 6, 18 h incubation): extensive loss of the interphase microtubule network; Inhibition of tubulin assembly (initial study, in words) [2]: potent inhibitor of tubulin assembly; Effect on cell cycle distribution [3]: accumulation of cells in the G2/M phase of the cell cycle
COc1ccc(N(C)c2nc(N)nc3[nH]c4ccccc4c23)cc1.Cl [Compound 6·HCl, 4-((4-Methoxyphenyl)(methyl)amino)-9H-pyrimido[4,5-b]indol-2-aminium chloride]	–	–	Solubility in water [5]: freely soluble in water
COc1ccc(N(C)c2nc(NC(=O)C(C)(C)C)nc3[nH]c4ccccc4c23)cc1 [Compound 7, N-{4-[(4-Methoxyphenyl)(methyl)amino]-9H-pyrimido[4,5-b]indol-2-yl}-2,2-dimethylpropanamide]	inactive	–	–
COc1cccc(N(C)c2nc(N)nc3[nH]c4ccccc4c23)c1 [Compound 10, N^4-(3-Methoxyphenyl)-N^4-methyl-9H-pyrimido[4,5-b]indole-2,4-diamine]	inactive	–	–
COc1cc(Nc2nc(N)nc3[nH]c4ccccc4c23)cc(OC)c1OC [Compound 12, N^4-(3,4,5-Trimethoxyphenyl)-9H-pyrimido[4,5-b]indole-2,4-diamine]	inactive	–	–
Cc1ccc(N(C)c2nc(N)nc3[nH]c4ccccc4c23)cc1 [Compound 13, N^4-Methyl-N^4-(4-methylphenyl)-9H-pyrimido[4,5-b]indole-2,4-diamine]	inactive	–	–
CCN(c1ccc(OC)cc1)c1nc(N)nc2[nH]c3ccccc3c12 [Compound 14, N^4-Ethyl-N^4-(4-methoxyphenyl)-9H-pyrimido[4,5-b]indole-2,4-diamine]	active	caused the formation of aberrant mitotic spindles	–
CCOc1ccc(N(C)c2nc(N)nc3[nH]c4ccccc4c23)cc1 [Compound 15, N^4-(4-Ethoxyphenyl)-N^4-methyl-9H-pyrimido[4,5-b]indole-2,4-diamine]	active	caused the formation of aberrant mitotic spindles	–
